Laboratory results published in ChEMBL document CHEMBL4196090, “Design, synthesis and biological evaluation of piperazinyl-β-carbolinederivatives as anti-leishmanial agents” (Eur J Med Chem, 2018).

Legend:
[1] = Selectivity index, ratio of CC50 for human HeLa cells to EC50 for Leishmania infantum JPCM5 MCAN/ES/98/LLM-87 axenic amastigotes; format: toxicity; conditions: read-out: Ratio CC50/EC50
Outline: (§1)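 Selectivity index computed as CC50 (HeLa, Alamar blue) divided by EC50 for the respective parasite stage.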

[2] = Selectivity index, ratio of CC50 for human HeLa cells to EC50 for Leishmania infantum JPCM5 MCAN/ES/98/LLM-87 promastigotes; format: toxicity; conditions: read-out: Ratio CC50/EC50; outline: as §1
[3] = Selectivity index, ratio of CC50 for human HeLa cells to EC50 for Leishmania donovani LdBOB axenic amastigotes; format: toxicity; conditions: read-out: Ratio CC50/EC50; outline: as §1
[4] = test system: Leishmania donovani; assay: Antileishmanial activity against Leishmania donovani LdBOB amastigotes infected in human THP1 cells after 72 hrs by Giemsa staining based microscopic method; format: functional, organism-based; conditions: THP-1, 72 h
Outline: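 THP-1 cells, kept in MEM plus 10% FBS, plated at 20,000/well with 10 nM PMA, 37 °C, 5% CO2, 75 h. Washed in PBS with 1 mM CaCl2, 0.5 mM MgCl2, 0.1% BSA. Infected with axenic LdBOB amastigotes at MOI 5 for 18 h, washed, serial compound dilutions for 72 h. Methanol fixation, Giemsa stain, ~200 macrophages/well counted. % infection vs untreated control (100%) gives EC50.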

[5] = test system: Leishmania donovani; assay: Antileishmanial activity against Leishmania donovani promastigotes after 72 hrs by alamar blue assay; format: functional, organism-based
Outline: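 L. donovani promastigotes grown at 26 °C in M199 plus 10% heat-inactivated FCS. Exposed to serial compound dilutions for 72 h, then Alamar blue read-out to give EC50.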

[6] = Selectivity index, ratio of CC50 for human HeLa cells to EC50 for Leishmania donovani LdBOB amastigotes infected in human THP1 cells; format: toxicity, cell-based; conditions: read-out: Ratio CC50/EC50; outline: as §1
[7] = test system: Leishmania donovani; assay: Antileishmanial activity against Leishmania donovani LdBOB axenic amastigotes after 72 hrs by alamar blue assay; format: functional, organism-based
Outline: (§2)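 Axenic amastigotes (L. donovani LdBOB; L. infantum clone JPCM5, grown at 26 °C in HOMEM) incubated 72 h with compounds. Viability read by Alamar blue; EC50 determined.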

[8] = test system: Leishmania infantum; assay: Antileishmanial activity against Leishmania infantum JPCM5 MCAN/ES/98/LLM-87 axenic amastigotes after 72 hrs by alamar blue assay; format: functional, organism-based; conditions: MCAN/ES/98/LLM-87, 72 h; outline: as §2
[9] = Cytotoxicity against human HeLa cells after 65 hrs by alamar blue assay; format: cell-based
Outline: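 HeLa cells first screened at 500 µM. Active compounds then tested for CC50: cells seeded at 2 × 10^4/well, exposed to compound 65 h, then Alamar Blue added for a further 5 h.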

[10] = Selectivity index, ratio of CC50 for human HeLa cells to EC50 for Leishmania donovani promastigotes; format: toxicity; conditions: read-out: Ratio CC50/EC50; outline: as §1
[11] = test system: Leishmania infantum; assay: Antileishmanial activity against Leishmania infantum JPCM5 MCAN/ES/98/LLM-87 promastigotes after 72 hrs by alamar blue assay; format: functional, organism-based; conditions: MCAN/ES/98/LLM-87, 72 h
Outline: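 L. infantum JPCM5 promastigotes grown at 26 °C in HOMEM. Exposed to serial compound dilutions for 72 h, then Alamar blue read-out to give EC50.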

[12] = test system: Leishmania infantum; assay: Selectivity ratio of EC50 for antileishmanial activity against Leishmania infantum JPCM5 MCAN/ES/98/LLM-87 promastigotes to EC50 for antileishmanial activity against Leishmania infantum JPCM5 MCAN/ES/98/LLM-87 amastigotes; format: functional
[13] = test system: Leishmania infantum; assay: Potency index, ratio of pentamidine EC50 to compound EC50 for antileishmanial activity against Leishmania infantum JPCM5 MCAN/ES/98/LLM-87 promastigotes; format: functional
[14] = test system: Leishmania infantum; assay: Potency index, ratio of miltefosine EC50 to compound EC50 for antileishmanial activity against Leishmania infantum JPCM5 MCAN/ES/98/LLM-87 promastigotes; format: functional

| Structure (SMILES) | selectivity ratio [1] | selectivity ratio [2] | selectivity ratio [3] | EC50 [4] | EC50 [5] | selectivity ratio [6] | EC50 [7] | EC50 [8] | CC50 at 65 h [9] | selectivity ratio [10] | EC50 [11] | Ratio EC50 [12] | Ratio EC50 [13] | Ratio EC50 [14] |
| --- | --- | --- | --- | --- | --- | --- | --- | --- | --- | --- | --- | --- | --- | --- |
| Cc1ccc(N2CCN(C(=O)c3cc4c([nH]c5ccccc54)c(-c4ccccc4)n3)CC2)cc1 | > 80.6 | > 51.9 | > 152 | 5.7 µM | 4.91 µM | > 87.7 | 3.3 µM | 6.2 µM | > 500 µM | > 102 | 9.63 µM | 2 - 5 | – | – |
| O=C(c1cc2c([nH]c3ccccc32)c(-c2ccccc2)n1)N1CCN(c2ccccc2F)CC1 | > 53.2 | > 33.6 | > 179 | 4 µM | 3.47 µM | > 125 | 2.8 µM | 9.4 µM | > 500 µM | > 144 | 14.9 µM | – | – | – |
| Cc1ccccc1N1CCN(C(=O)c2cc3c([nH]c4ccccc43)c(-c3ccccc3)n2)CC1 | – | > 13.8 | > 83.3 | 9.6 µM | 12.6 µM | > 52.1 | 6 µM | – | > 500 µM | > 39.7 | 36.2 µM | – | – | – |
| O=C(c1cc2c([nH]c3ccccc32)c(-c2ccccc2)n1)N1CCN(c2ccc(Cl)cc2)CC1 | – | > 15.2 | – | – | 38.6 µM | – | – | – | > 500 µM | > 12.9 | 33 µM | – | – | – |
| O=C(c1cc2c([nH]c3ccccc32)c(-c2ccccc2)n1)N1CCN(Cc2ccccc2)CC1 | – | 1.2 | 2.3 | 8.8 µM | 16.4 µM | 3.3 | 12.6 µM | – | 28.9 µM | 1.8 | 24.3 µM | – | – | – |
| N=C(N)c1ccc(OCCCCCOc2ccc(C(=N)N)cc2)cc1 [PENTAMIDINE] | – | – | – | 23.7 µM | 6.4 µM | – | 1.6 µM | 2.7 µM | – | – | 8.31 µM | – | – | – |
| O=C(c1cc2c([nH]c3ccccc32)c(-c2ccccc2)n1)N1CCN(c2ccccc2)CC1 | 8.5 | 3 | 3 | 7.3 µM | 16.3 µM | 5.2 | 12.5 µM | 4.5 µM | 38.1 µM | 2.3 | 12.5 µM | – | – | – |
| O=C(c1cc2c([nH]c3ccccc32)c(-c2ccccc2)n1)N1CCN(c2ccncc2)CC1 | – | 1.2 | – | – | 68.5 µM | – | – | – | 78.7 µM | 1.2 | 66.7 µM | – | – | – |
| O=C(c1cc2c([nH]c3ccccc32)c(-c2ccccc2)n1)N1CCN(c2ccc([N+](=O)[O-])cc2)CC1 | > 20.2 | > 25.5 | > 42.4 | 21.5 µM | 12.8 µM | > 23.3 | 11.8 µM | 24.8 µM | > 500 µM | > 39.1 | 19.8 µM | – | – | – |
| O=C(c1cc2c([nH]c3ccccc32)c(-c2ccccc2)n1)N1CCN(c2cccc(Cl)c2)CC1 | 5.6 | 1.2 | 1.8 | 6.8 µM | 13.2 µM | 2.7 | 10.2 µM | 3.3 µM | 18.4 µM | 1.4 | 15.9 µM | – | – | – |
| COc1ccc(N2CCN(C(=O)c3cc4c([nH]c5ccccc54)c(-c4ccccc4)n3)CC2)cc1 | > 96.2 | > 55.1 | > 179 | 9.2 µM | 6.32 µM | > 54.4 | 2.8 µM | 5.2 µM | > 500 µM | > 79.1 | 9.07 µM | 2 - 5 | – | – |
| COc1ccccc1N1CCN(C(=O)c2cc3c([nH]c4ccccc43)c(-c3ccccc3)n2)CC1 | 41.8 | 61.1 | 89 | 8 µM | 3.49 µM | 25.6 | 2.3 µM | 4.9 µM | 205 µM | 58.7 | 3.35 µM | 2 - 5 | 4 | 4 |
| O=C(c1cc2c([nH]c3ccccc32)c(-c2ccccc2)n1)N1CCN(c2ccccn2)CC1 | – | > 14.7 | > 98 | 11.9 µM | 7.5 µM | > 42 | 5.1 µM | – | > 500 µM | > 66.7 | 34 µM | – | – | – |
| O=C(c1cc2c([nH]c3ccccc32)c(-c2ccccc2)n1)N1CCN(c2ccccc2Cl)CC1 | > 41 | > 31.8 | > 86.2 | 8.5 µM | 6.98 µM | > 58.8 | 5.8 µM | 12.2 µM | > 500 µM | > 71.6 | 15.7 µM | – | – | – |
| COc1cccc(N2CCN(C(=O)c3cc4c([nH]c5ccccc54)c(-c4ccccc4)n3)CC2)c1 | 73.3 | 71 | 108 | 6.9 µM | 4.85 µM | 29.7 | 1.9 µM | 2.8 µM | 205 µM | 42.3 | 2.89 µM | 2 - 5 | 4 | 4 |
| O=C(c1cc2c([nH]c3ccccc32)c(-c2ccccc2)n1)N1CCN(c2cccc(Cl)c2Cl)CC1 | > 172 | > 46.7 | > 87.7 | 6.4 µM | 6.95 µM | > 78.1 | 5.7 µM | 2.9 µM | > 500 µM | > 71.9 | 10.7 µM | 2 - 5 | – | – |
| O=C(c1cc2c([nH]c3ccccc32)c(-c2ccccc2)n1)N1CCN(c2ccc(F)cc2)CC1 | > 44.2 | > 35.5 | > 39.7 | 22.3 µM | 17.5 µM | > 22.4 | 12.6 µM | 11.3 µM | > 500 µM | > 28.6 | 14.1 µM | – | – | – |
| CCCCCCCCCCCCCCCCOP(=O)([O-])OCC[N+](C)(C)C [MILTEFOSINE] | – | – | – | 6.4 µM | 3.12 µM | – | 2.8 µM | 4.8 µM | – | – | 12.6 µM | – | – | – |
